Measured values taken from ChEMBL document CHEMBL1154977, “Antiproliferative activity of novel benzo[b][1,6]naphthyridines in human solid tumor cell lines” (Bioorg Med Chem Lett, 2010).

What was measured:
[1] = tested on: Ishikawa; experiment: Growth inhibition of human Ishikawa cells after 48 hrs by sulforhodamine B assay; type: functional
How it was run: (§1)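 Human solid tumor cells were exposed to drug for 48 h. Growth was measured by sulforhodamine B staining, and results were expressed as GI₅₀ (50% growth inhibition).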

[2] = tested on: WiDr; experiment: Growth inhibition of human WiDr cells after 48 hrs by sulforhodamine B assay; type: functional; how it was run: as §1
[3] = tested on: SW1573; experiment: Growth inhibition of human SW1573 cells after 48 hrs by sulforhodamine B assay; type: functional; conditions: SW1573, 48 h; how it was run: as §1
[4] = tested on: T47D; experiment: Growth inhibition of human T47D cells after 48 hrs by sulforhodamine B assay; type: functional; how it was run: as §1
[5] = tested on: HeLa; experiment: Growth inhibition of human HeLa cells after 48 hrs by sulforhodamine B assay; type: functional; how it was run: as §1
[6] = tested on: Nakaseomyces glabratus; experiment: Antifungal activity against Candida glabrata ATCC 90030 after 48 hrs by broth microdilution method; type: functional, organism-based; conditions: ATCC 90030, 48 h
How it was run: (§2)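 Candida strains were grown on nutrient agar at 35–37 °C for 24 h and suspended in normal saline at 1.0–5.0 × 10³ cfu mL⁻¹, matched to a 0.5 McFarland standard. Broth microdilution was run in RPMI 1640 buffered with MOPS, with growth and sterility controls. Plates were incubated at 35–37 °C in a moist dark chamber, shaken, and read for optical density at 490 nm after 48 h.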

[7] = tested on: Escherichia coli; experiment: Antibacterial activity against Escherichia coli ATCC 35218 after 24 hrs by broth microdilution method; type: functional, organism-based; conditions: ATCC 35218, 24 h
How it was run: as §2, with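 “Bacteria” for “Candida strains”, “about 5.0” for “1.0–5.0”, “10⁵” for “10³”, “Mueller Hinton broth” for “RPMI 1640 buffered with MOPS,”, “630” for “490”, “24” for “48”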

[8] = tested on: Staphylococcus aureus; experiment: Antibacterial activity against Staphylococcus aureus NRS 107 after 24 hrs by broth microdilution method; type: functional, organism-based; conditions: NRS 107, 24 h
How it was run: (§3)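 Bacteria grown on nutrient agar at 35–37 °C for 24 h, then suspended in normal saline to approximately 5.0 × 10⁵ cfu mL⁻¹, matched to 0.5 McFarland. Broth microdilution in Mueller Hinton broth with growth and sterility controls. Incubated at 35–37 °C in a moist dark chamber, shaken, and optical density read at 630 nm after 24 h.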

[9] = tested on: Staphylococcus aureus; experiment: Antibacterial activity against Staphylococcus aureus ATCC 29213 after 24 hrs by broth microdilution method; type: functional, organism-based; conditions: ATCC 29213, 24 h; how it was run: as §3
[10] = tested on: Pseudomonas aeruginosa; experiment: Antibacterial activity against Pseudomonas aeruginosa ATCC 27853 after 24 hrs by broth microdilution method; type: functional, organism-based; conditions: ATCC 27853, 24 h
How it was run: (§4)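 Bacteria were grown on nutrient agar at 35–37 °C for 24 h and suspended in normal saline at about 5.0 × 10⁵ cfu mL⁻¹, matched to a 0.5 McFarland standard. Broth microdilution was run in Mueller Hinton broth with growth and sterility controls. Plates were incubated at 35–37 °C in a moist dark chamber, shaken, and read for optical density at 630 nm after 24 h.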

[11] = tested on: Nakaseomyces nivariensis; experiment: Antifungal activity against Candida nivariensis 5937-63 after 48 hrs by broth microdilution method; type: functional, organism-based; conditions: 5937-63, 48 h; how it was run: as §2
[12] = tested on: Escherichia coli; experiment: Antibacterial activity against Escherichia coli ATCC 25922 after 24 hrs by broth microdilution method; type: functional, organism-based; conditions: ATCC 25922, 24 h; how it was run: as §4
[13] = tested on: Staphylococcus aureus; experiment: Antibacterial activity against Staphylococcus aureus ATCC 25923 after 24 hrs by broth microdilution method; type: functional, organism-based; conditions: ATCC 25923, 24 h; how it was run: as §3
[14] = tested on: Candida albicans; experiment: Antifungal activity against Candida albicans ATCC 90028 after 48 hrs by broth microdilution method; type: functional, organism-based; conditions: ATCC 90028, 48 h; how it was run: as §2
[15] = tested on: Enterococcus faecalis; experiment: Antibacterial activity against Enterococcus faecalis ATCC 29212 after 24 hrs by broth microdilution method; type: functional, organism-based; conditions: ATCC 29212, 24 h; how it was run: as §4
[16] = tested on: Pichia kudriavzevii; experiment: Antifungal activity against Candida krusei ATCC 6258 after 48 hrs by broth microdilution method; type: functional, organism-based; conditions: ATCC 6258, 48 h; how it was run: as §2
[17] = tested on: Staphylococcus aureus; experiment: Antibacterial activity against epidemic methicillin-resistant Staphylococcus aureus 16 after 24 hrs by broth microdilution method; type: functional, organism-based; conditions: Staphylococcus aureus, 16, 24 h; how it was run: as §3
[18] = tested on: Klebsiella oxytoca; experiment: Antibacterial activity against Klebsiella oxytoca ATCC 700324 after 24 hrs by broth microdilution method; type: functional, organism-based; conditions: ATCC 700324, 24 h
[19] = tested on: Candida parapsilosis; experiment: Antifungal activity against Candida parapsilosis ATCC 22019 after 48 hrs by broth microdilution method; type: functional, organism-based; conditions: Lodderomyces parapsilosis, ATCC 22019, 48 h; how it was run: as §2
[20] = tested on: Klebsiella pneumoniae; experiment: Antibacterial activity against Klebsiella pneumoniae ATCC 700603 after 24 hrs by broth microdilution method; type: functional, organism-based; conditions: ATCC 700603, 24 h; how it was run: as §4

Structure (SMILES) | GI50 [3] | GI50 [4] | GI50 [5] | GI50 [1] | GI50 [2] | IC50 [6] | IC50 [7] | IC50 [8] | IC50 [9] | IC50 [10] | IC50 [11] | IC50 [12] | IC50 [13] | IC50 [14] | IC50 [15] | IC50 [16] | IC50 [17] | IC50 [18] | IC50 [19] | IC50 [20]
C=CCN1C(c2ccccc2)=Cc2nc3ccccc3cc2C1C(Cl)(Cl)Cl (stereo not given) | 46 µM | 48 µM | 32 µM | 31 µM | 42 µM |  |  |  |  |  |  |  |  |  |  |  |  |  |  | 
ClC(Cl)(Cl)C1c2cc3ccccc3nc2C=C(c2ccccc2)N1CCN1CCOCC1 (stereo not given) | 31 µM | 26 µM | 6.5 µM | 17 µM | 20 µM |  |  |  |  |  |  |  |  |  |  |  |  |  |  | 
COC1OC(c2ccccc2)=Cc2nc3ccccc3cc21 (stereo not given) | > 100 µM | > 100 µM | > 100 µM | > 100 µM | > 100 µM | > 100 µM | > 100 µM | > 100 µM | 29 µM | > 100 µM | > 100 µM | > 100 µM | > 100 µM | > 100 µM | > 100 µM | > 100 µM | > 100 µM | > 100 µM | > 100 µM | > 100 µM
CCCCN1C(c2ccccc2)=Cc2nc3ccccc3cc2C1C(Cl)(Cl)Cl (stereo not given) | 6.5 µM | 15 µM | 6.1 µM | 3.1 µM | 16 µM |  |  |  |  |  |  |  |  |  |  |  |  |  |  | 
CCOC1OC(c2ccccc2)=Cc2nc3ccccc3cc21 (stereo not given) | > 100 µM | > 100 µM | > 100 µM | > 100 µM | > 100 µM | 18 µM | 27 µM | 24 µM | 23 µM | 22 µM | 16 µM | 20 µM | 20 µM | 20 µM | 25 µM | 4.5 µM | 17 µM | 63 µM | 20 µM | 56 µM

The next compounds have a lower GI50 [3] than those just listed; values first:

GI50 [3] | GI50 [4] | GI50 [5] | Structure (SMILES) | GI50 [1] | GI50 [2] | IC50 [6] | IC50 [7] | IC50 [8] | IC50 [9] | IC50 [10] | IC50 [11] | IC50 [12] | IC50 [13] | IC50 [14] | IC50 [15] | IC50 [16] | IC50 [17] | IC50 [18] | IC50 [19] | IC50 [20]
4.3 µM | 54 µM | 5.6 µM | CCOc1ccc(CCN2C(c3ccccc3)=Cc3nc4ccccc4cc3C2C(Cl)(Cl)Cl)cc1OCC (stereo not given) | 4.1 µM | 37 µM |  |  |  |  |  |  |  |  |  |  |  |  |  |  | 
5.5 µM | 60 µM | 38 µM | ClC(Cl)(Cl)C1c2cc3ccccc3nc2C=C(c2ccccc2)N1CCc1ccccc1 (stereo not given) | 25 µM | 57 µM |  |  |  |  |  |  |  |  |  |  |  |  |  |  | 
5.1 µM | 71 µM | 27 µM | ClC(Cl)(Cl)C1c2cc3ccccc3nc2C=C(c2ccccc2)N1Cc1ccccc1 (stereo not given) | 15 µM | 46 µM |  |  |  |  |  |  |  |  |  |  |  |  |  |  | 
